The record followed here is ChEMBL document CHEMBL3091322 (J Med Chem, 2013).

Each structure is given as a SMILES string. Some results are limits rather than exact numbers.

For assay [1], the species on record is Rattus norvegicus. Kind of assay: Selectivity ratio of Ki for Sprague-Dawley rat brain frontal cortex NET to Ki for Sprague-Dawley rat brain stem SERT. Type of assay: tissue-based.
The target in assay [2] is Sodium-dependent serotonin transporter (Rattus norvegicus) (UniProt P31652). Kind of assay: Displacement of [3H]citalopram from Sprague-Dawley rat brain stem SERT site S1 at 10 uM by scintillation counting analysis. The assay is classed as tissue-based. (In general: Loss of bound radioactivity is the signal in a displacement assay; it reports binding, not function.)
Sequence of Sodium-dependent serotonin transporter (Rattus norvegicus) (P31652 whole entry): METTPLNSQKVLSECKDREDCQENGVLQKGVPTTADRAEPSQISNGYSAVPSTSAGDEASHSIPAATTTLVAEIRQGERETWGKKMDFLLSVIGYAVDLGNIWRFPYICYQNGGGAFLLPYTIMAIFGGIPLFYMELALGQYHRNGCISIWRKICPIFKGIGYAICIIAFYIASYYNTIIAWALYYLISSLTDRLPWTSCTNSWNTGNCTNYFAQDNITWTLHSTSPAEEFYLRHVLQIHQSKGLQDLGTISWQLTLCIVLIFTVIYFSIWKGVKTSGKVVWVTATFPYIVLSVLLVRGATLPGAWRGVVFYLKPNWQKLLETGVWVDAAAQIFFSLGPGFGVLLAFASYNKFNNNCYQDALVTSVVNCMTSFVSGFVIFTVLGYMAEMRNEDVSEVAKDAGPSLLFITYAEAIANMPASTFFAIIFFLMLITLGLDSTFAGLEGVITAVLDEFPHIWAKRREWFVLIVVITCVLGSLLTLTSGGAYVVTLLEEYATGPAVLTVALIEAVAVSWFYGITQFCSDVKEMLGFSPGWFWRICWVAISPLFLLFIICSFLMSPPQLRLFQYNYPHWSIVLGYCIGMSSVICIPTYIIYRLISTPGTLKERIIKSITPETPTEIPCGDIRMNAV
Assay [3] addresses Sodium-dependent serotonin transporter (Rattus norvegicus, UniProt P31652). Kind of assay: Displacement of [3H]citalopram from Sprague-Dawley rat brain stem SERT site S1 by scintillation counting analysis.
In assay [4] the target is T1, Sodium-dependent serotonin transporter (Homo sapiens, UniProt P31645). In words: biochemical. The assay is classed as cell-based, COS-7.
Target sequence in this assay (P31645 whole entry): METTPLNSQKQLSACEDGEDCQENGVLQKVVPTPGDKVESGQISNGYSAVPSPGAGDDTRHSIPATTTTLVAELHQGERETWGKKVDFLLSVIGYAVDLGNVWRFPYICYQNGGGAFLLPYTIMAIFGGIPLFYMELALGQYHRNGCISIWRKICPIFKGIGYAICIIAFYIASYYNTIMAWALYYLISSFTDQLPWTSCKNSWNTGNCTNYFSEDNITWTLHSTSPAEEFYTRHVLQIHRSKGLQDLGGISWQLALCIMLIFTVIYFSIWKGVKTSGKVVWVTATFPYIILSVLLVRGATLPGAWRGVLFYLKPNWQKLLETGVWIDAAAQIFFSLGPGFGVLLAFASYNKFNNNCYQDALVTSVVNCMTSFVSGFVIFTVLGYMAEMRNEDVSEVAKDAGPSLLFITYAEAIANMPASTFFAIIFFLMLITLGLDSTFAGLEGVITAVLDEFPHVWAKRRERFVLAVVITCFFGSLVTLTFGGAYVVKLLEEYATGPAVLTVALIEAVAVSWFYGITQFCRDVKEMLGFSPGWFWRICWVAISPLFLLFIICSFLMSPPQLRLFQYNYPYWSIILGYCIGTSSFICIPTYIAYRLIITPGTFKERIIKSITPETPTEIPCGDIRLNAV
A short description of assay [5]: Displacement of [3H]nisoxetine from Sprague-Dawley rat brain frontal cortex NET by scintillation counting analysis. The assay is classed as tissue-based. The method, boiled down:
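Frontal cortex membranes from male Sprague-Dawley rats incubated with 0.5 nM [3H]nisoxetine for 180 min at 0–4°C in pH 7.4 Tris/NaCl/KCl buffer. Desipramine used for nonspecific binding. Full concentration curves run for compounds giving >70% displacement at 10 µM. Filtration and scintillation counting; Ki calculated.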

For assay [6], the species on record is Rattus norvegicus. Kind of assay: Displacement of [3H]nisoxetine from Sprague-Dawley rat brain frontal cortex NET at 10 uM by scintillation counting analysis. Type of assay: tissue-based. The method, boiled down: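 Rat frontal cortex membranes (8 mg original wet weight) in Tris/NaCl/KCl buffer, pH 7.4, with 0.5 nM [3H]nisoxetine for 180 min at 0–4°C. Single test concentration of 10 µM. Nonspecific binding defined with desipramine. Filtration on GF/B filters, then scintillation counting. Result reported as percent displacement.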

Assay [7] addresses T1, Sodium-dependent serotonin transporter. Particulars: COS-7.
Target sequence in this assay (P31645 whole entry, looked up): as the sequence (P31645 whole entry) above

Sequence of Sodium-dependent serotonin transporter (Rattus norvegicus, UniProt P31652) (P31652 whole entry): as the sequence (P31652 whole entry) above

Consider `CN(CCCC1(c2ccc(F)cc2)OCc2cc(C#N)ccc21)CCc1ccccc1` (racemic), for which the Ratio Ki in the assay listed under Rattus norvegicus [1] turned out to be 4.4. For the same compound, in assay [2], the inhibition was greater than 70%. In addition, the Ki in assay [3] came to 0.0409 µM; in assay [5] it was 0.179 µM. Also, in assay [4], the IC50 turned out to be 5.3 µM. `CN(C)CCCC1(c2ccc(F)cc2)OCc2cc(/C=C/Cc3ccccc3)ccc21` (racemic) returned a Ki in assay [5] of 4.75 µM. Consider `CN(C)CCCC1(c2ccc(F)cc2)OCc2cc(CN(C)CCCC3(c4ccc(F)cc4)OCc4cc(C#N)ccc43)ccc21` (racemic), for which the inhibition in the assay listed under Rattus norvegicus [6] worked out at 65.1%.

For `CN(C)CCCC1(c2ccc(F)cc2)OCc2cc(CN)ccc21` (racemic), the inhibition in the assay listed under Rattus norvegicus [6] is 33.2%.

In turn, `CN(CCCC1(c2ccc(F)cc2)OCc2cc(C#N)ccc21)Cc1coc2ccccc12` (racemic) showed a Ki in assay [5] of 0.265 µM. Regarding `CCCCN(C)CCCC1(c2ccc(F)cc2)OCc2cc(C#N)ccc21` (racemic), the inhibition in assay [2] was greater than 70%. Besides, the Ki in assay [3] was 0.0616 µM; in assay [5], 0.276 µM. Regarding `CN(C)CCCC1(c2ccc(F)cc2)OCc2cc(CNCc3ccc4c(c3)COC4(CCCN(C)C)c3ccc(F)cc3)ccc21` (racemic), the inhibition in the assay filed under Rattus norvegicus [6] turned out to be 66.9%. The same measure, in the same setting: to `CN(C)CCCC1(c2ccc(F)cc2)OCc2cc(CN3CCCCC3)ccc21` (racemic) belongs 29.3%. Still for that read-out and setting: with `CN(C)CCCC1(c2ccc(F)cc2)OCc2cc(C=O)ccc21` (racemic) the figure was 46.1%. In the assay filed under Rattus norvegicus [6], `CN(C)CCCC1(c2ccc(/C=C/c3ccccc3)cc2)OCc2cc(C#N)ccc21` (racemic) gave an inhibition of 44%. Further, in assay [7], the T1/2 stood at 44 min. `CN(C)CCCC1(c2ccc(F)cc2)OCc2cc(CN(C)C)ccc21` (racemic) came in with an inhibition in the assay filed under Rattus norvegicus [6] of 21.9%. Take `CN(C)CCCC1(c2ccc(F)cc2)OCc2cc(CN3CCN(c4cccc(Cl)c4Cl)CC3)ccc21` (racemic): the inhibition in the assay listed under Rattus norvegicus [6] was determined as 19.7%. In assay [5], `CN(CCCC1(c2ccc(F)cc2)OCc2cc(C#N)ccc21)Cc1ccc2ccccc2c1` (racemic) had a Ki of 0.272 µM. Same read-out and setting: to `CN(C)CCCC1(c2ccc(F)cc2)OCc2cc(CNCc3ccc4ccccc4c3)ccc21` (racemic) belongs 0.653 µM. In turn, `CN(C)CCCC(O)(c1ccc(Br)cc1)c1ccc(C#N)cc1CO` (racemic) registered an inhibition in the assay listed under Rattus norvegicus [6] of 17%. In the case of `CN(CCCC1(c2ccc(F)cc2)OCc2cc(C#N)ccc21)CC1CC1` (racemic), in the assay listed under Rattus norvegicus [6], the inhibition is 69.8%. In the assay filed under Rattus norvegicus [6], `CN(CCCC1(c2ccc(F)cc2)OCc2cc(C#N)ccc21)Cc1csc2ccccc12` (racemic) had an inhibition of 62.9%. On the same count and under the same terms, with `CN(CCN)CCCC1(c2ccc(F)cc2)OCc2cc(C#N)ccc21` (racemic) the figure was 20.2%.

On to `CN(CCCCc1ccccc1)CCCC1(c2ccc(F)cc2)OCc2cc(C#N)ccc21` (racemic), for which the inhibition constant (Ki) in assay [5] amounted to 0.448 µM. In the case of `COC(=O)c1ccc2c(c1)COC2(CCCN(C)C)c1ccc(F)cc1` (racemic), in the assay listed under Rattus norvegicus [6], the inhibition amounted to 64.3%.

`CN(C)CCCC1(c2ccc(Br)cc2)OCc2cc(C#N)ccc21` (racemic): the inhibition in the assay filed under Rattus norvegicus [6] is 45%. In the assay listed under Rattus norvegicus [6], `CN(CCCC1(c2ccc(F)cc2)OCc2cc(C#N)ccc21)Cc1ccncc1` (racemic) registered an inhibition of 28.1%. `COc1ccc2[nH]cc(CN(C)CCCC3(c4ccc(F)cc4)OCc4cc(C#N)ccc43)c2c1` (racemic): the Ki in assay [5] was determined as 5.09 µM.

The compound `CN(C)CCCC1(c2ccc(F)cc2)OCc2cc(/C=C/c3ccccc3)ccc21` (single isomer, unassigned; (+)) displayed an IC50 in assay [4] of 3.4 µM.

In the assay listed under Rattus norvegicus [6], `COc1ccccc1N1CCN(Cc2ccc3c(c2)COC3(CCCN(C)C)c2ccc(F)cc2)CC1` (racemic) came in with an inhibition of 39.7%. Take `CN(CCCC1(c2ccc(F)cc2)OCc2cc(C#N)ccc21)Cc1c[nH]c2ccccc12` (racemic): the Ki in assay [5] was found to be 1.3 µM.

In turn, `CN(C)CCCC1(c2ccc(-c3cccc(C#N)c3)cc2)OCc2cc(C#N)ccc21` (racemic) showed a Ki in assay [5] of 2.8 µM. In assay [5], `CN(CCCC1(c2ccc(F)cc2)OCc2cc(C#N)ccc21)Cc1ccc(N(C)C)cc1` (racemic) gave a Ki of 1.38 µM.

Turning to `CN(CCCC1(c2ccc(F)cc2)OCc2cc(C#N)ccc21)Cc1ccc2c(c1)Cc1ccccc1-2` (racemic), the inhibition in the assay listed under Rattus norvegicus [6] was 60.3%; in assay [2] it was greater than 70%. Also, the Ki in assay [3] amounted to 0.019 µM. Compound `CN(C)CCCC1(c2ccc(F)cc2)OCc2cc(-c3ccc([N+](=O)[O-])cc3)ccc21` (racemic) displayed a Ki in assay [5] of 8.28 µM. In turn, `CN(CCCC1(c2ccc(F)cc2)OCc2cc(C#N)ccc21)C1CC=C(c2c[nH]c3ccccc23)CC1` (racemic) displayed a Ki in assay [5] of 1.02 µM. On to `CN(C)CCCC1(c2ccc(F)cc2)OCc2cc(CN3CCOCC3)ccc21` (racemic), for which, in assay [2], the inhibition is greater than 70%. In addition, the Ki in assay [3] is 0.0136 µM; in assay [5], greater than 80 µM. The compound `CN(C)CCCC1(c2ccc(F)cc2)OCc2cc(C(N)=O)ccc21` (racemic) displayed a Ki in assay [5] of 0.123 µM. Take `CN(C)CCCC1(c2ccc(F)cc2)OCc2cc(-c3ccc(N)cc3)ccc21` (racemic): the inhibition in the assay listed under Rattus norvegicus [6] is 42%. `CN(CCCC1(c2ccc(F)cc2)OCc2cc(C#N)ccc21)Cc1ccnc2ccccc12` (stereo not drawn) yielded an inhibition in the assay listed under Rattus norvegicus [6] of 31.2%. In assay [5], `CN(C)CCCC1(c2ccc(F)cc2)OCc2cc(CNCc3coc4ccccc34)ccc21` (racemic) yielded a Ki of 0.284 µM.

For the compound `CN(C)CCCC1(c2ccc(F)cc2)COc2ccc(Br)cc21` (racemic), the affinity in assay [5], expressed as Ki, was 4.97 µM. For `CCCN(C)CCCC1(c2ccc(F)cc2)OCc2cc(C#N)ccc21` (racemic), the values for the inhibition (in the assay listed under Rattus norvegicus [6]; in assay [2]) were 60.4% and greater than 70%, respectively. The same compound had a Ki in assay [3] of 0.118 µM.

Consider `CN(C)CCCC1(c2ccc(-c3cccc(N)c3)cc2)OCc2cc(C#N)ccc21` (racemic), for which, in assay [5], the affinity corresponds to a Ki of 7.02 µM.

For the compound `CN(C)CCCC1(c2ccc(F)cc2)OCc2cc(CNCc3ccc4c(c3)Cc3ccccc3-4)ccc21` (racemic), the Ratio Ki in the assay listed under Rattus norvegicus [1] came out at 99. The compound further returned an inhibition in assay [2] greater than 70%. In addition, the Ki in assay [3] came out at 0.0236 µM; in assay [5] it was 2.33 µM. In turn, `CN(C)CCCC1(c2ccc(F)cc2)OCc2c(I)cccc21` (racemic) gave a Ki in assay [5] of 11.3 µM. On the same count and under the same terms, with `CN(C)CCCC1(c2ccc(F)cc2)OCc2cc(CN3CCN(c4ccccc4)CC3)ccc21` (racemic) the figure was 11.1 µM.

The inhibition is the drop in the measured response relative to a control, in per cent. What is called Ki is the equilibrium dissociation constant of an inhibitor or competing ligand from its target. In general, IC50 refers to the concentration at which inhibition is half-maximal. Lower therefore signals greater potency in that assay.
